The structures appear in SMILES notation. In brackets after ≈: the same amount, converted by molar mass. Where only a bound is given, the exact number is not on record here.

Results on 21 compounds are retold here after ChEMBL document CHEMBL1764975, “A new DNA gyrase inhibitor subclass of the cyclothialidine family based on a bicyclic dilactam-lactone scaffold. Synthesis and antibacterial properties” (J Med Chem, 2011).

Assay [1] relates to Staphylococcus aureus. The assay is described as follows: (§1) Antimicrobial activity against Staphylococcus aureus Smith after 18 hrs by agar dilution method. It is filed as functional. Put shortly: (§2)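 Agar dilution on Mueller-Hinton medium, inoculum 10⁴ CFU/spot; MIC is the minimum inhibitory concentration against the named strain.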
Assay [2] relates to Escherichia coli. The assay is described as follows: Inhibition of Escherichia coli DNA gyrase A2B2 complex after 30 mins by supercoiling assay.
Assay [3] has as its system Staphylococcus aureus. The assay is described as follows: Antimicrobial activity against Staphylococcus aureus Smith infected in iv dosed septicaemia Swiss albino mouse model after 4 days. The conditions noted are these: 96 h. It is filed as functional. Put shortly:
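Septicaemia model in mice infected with S. aureus Smith, compound given iv. In experiments with 0-1 survivors among 5-10 control mice, ED₅₀ (mg/kg) taken as lowest dose giving 3-5 survivors out of 5 infected mice.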

The test system of assay [4] is Staphylococcus aureus. The assay is described as follows: Antimicrobial activity against multidrug-resistant Staphylococcus aureus after 18 hrs by agar dilution method. It is filed as functional. Put shortly:
(§3)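 Agar dilution on Mueller-Hinton agar, inoculum 10⁴ CFU/spot, against panels of multiresistant clinical strains (S. aureus 11, E. faecalis 16, E. faecium 23). MIC_50/90 in μg/mL taken as the minimum concentration inhibiting at least 50% or 90% of the strains tested.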

Assay [5] has as its system Enterococcus faecalis. The assay is described as follows: Antimicrobial activity against multidrug-resistant Enterococcus faecalis after 18 hrs by agar dilution method. It is filed as functional. Put shortly:
as §3

A further assay concerns Enterococcus faecium. The assay is described as follows: Antimicrobial activity against multidrug-resistant Enterococcus faecium after 18 hrs by agar dilution method. Format: functional. Put shortly: as §3
Assay [6] concerns Staphylococcus aureus. Described as §1. It is filed as functional. The method in brief:
as §2
This is another data set of the same source.

Assay [7] relates to Escherichia coli. The assay is described as follows: Antimicrobial activity against Escherichia coli 25922 after 18 hrs by agar dilution method. Format: functional. The conditions noted are these: Escherichia coli, 25922, 18 h. The method in brief: as §2
Background: In agar dilution the substance is mixed into plates at graded concentrations.

In assay [8] the test system is Staphylococcus aureus. The assay is described as follows: Antimicrobial activity against Staphylococcus aureus ATCC 25923 after 18 hrs by agar dilution method. Format: functional. The conditions noted are these: ATCC 25923, 18 h. Put shortly: as §2
The test system of assay [9] is Staphylococcus epidermidis. The assay is described as follows: Antimicrobial activity against Staphylococcus epidermidis 16/2 after 18 hrs by agar dilution method. It is filed as functional. The conditions noted are these: 16/2, 18 h. The method in brief: as §2
Another assay relates to Streptococcus pyogenes. The assay is described as follows: Antimicrobial activity against Streptococcus pyogenes b15 after 18 hrs by agar dilution method. It is filed as functional. The conditions noted are these: b15, 18 h. Put shortly:
as §2

Assay [10] has as its system Stenotrophomonas maltophilia. The assay is described as follows: Antimicrobial activity against Xanthomonas maltophilia IAC 739 after 18 hrs by agar dilution method. The conditions noted are these: IAC 739, 18 h. Format: functional. Put shortly:
as §2

For assay [11], the system named is Enterococcus faecalis. The assay is described as follows: Antimicrobial activity against Enterococcus faecalis 6 after 18 hrs by agar dilution method. The conditions noted are these: Enterococcus faecalis, 6, 18 h.

Broadly, the MIC is the least concentration at which growth counts as inhibited. Low readings indicate greater potency, high ones weaker potency. For orientation: ED50 means the dose at which the effect has come halfway, by size or by number of responders. Higher therefore signals a need for a large dose. `COc1cc(O)c2c(c1Br)C(=O)OCC(=O)N(C)CC(=O)N[C@H](c1nc(C)no1)CSC2`: inhibition of growth in the assay on Staphylococcus aureus [1] (MIC) required 2 µg/mL (≈ 3.78 µM). Also, the MNEC in the assay on Escherichia coli [2] amounted to 0.05 µg/mL. In the assay with Staphylococcus aureus [3], this compound had an ED50 of over 12.5 mg/kg.
As usually defined, the MIC50 is the lowest concentration that inhibits either 50% of growth or 50% of the strains tested, depending on the study. What is called MIC90 is the lowest concentration that inhibits either 90% of growth or 90% of the strains tested, depending on the study. Read a high MIC90 as weaker potency. In the assay on Staphylococcus aureus [4], `COc1cccc(OC)c1C(=O)N[C@@H]1C(=O)N2[C@@H]1SC(C)(C)[C@@H]2C(=O)O` [METHICILLIN] registered an MIC50 of 256 µg/mL (≈ 673 µM) and an MIC90 of over 256 µg/mL.
`COc1cc(O)c2c(c1Br)C(=O)OCCNCC(=S)N[C@H](c1nc(C)no1)CSC2.Cl`: the MIC against Staphylococcus aureus [1] turned out to be 0.5 µg/mL. Besides, in the assay with Escherichia coli [2], the MNEC was 0.1 µg/mL. The ED50 with Staphylococcus aureus [3] is over 25 mg/kg.
As for `C[C@@H](O)[C@H]1C(=O)N2C(C(=O)O)=C(SCCNC=N)C[C@H]12` [IMIPENEM ANHYDROUS], the MIC50 in the assay on Enterococcus faecalis [5] came to 2 µg/mL (≈ 6.68 µM); against Staphylococcus aureus [4], 32 µg/mL (≈ 107 µM); with Enterococcus faecium, 64 µg/mL (≈ 214 µM). Moreover, the figures for the MIC90 in the assay on Enterococcus faecalis [5], with Staphylococcus aureus [4] and in the assay with Enterococcus faecium were 2 µg/mL (≈ 6.68 µM), 64 µg/mL (≈ 214 µM) and over 64 µg/mL, respectively.
As for `COc1cc(O)c2c(c1Br)C(=O)OCCN(C(=O)[C@@H](N)CC(C)C)CC(=O)N[C@H](c1nc(C)no1)CSC2.Cl`, 16 µg/mL was the least that counted as inhibitory in the assay with Staphylococcus aureus [1] (MIC). Moreover, the MNEC with Escherichia coli [2] was 0.1 µg/mL.
Turning to `COC(=O)[C@@H]1CSCc2c(O)cc(OC)c(C)c2C(=O)OCCCC/C(S)=N/1`, the MNEC in the assay on Escherichia coli [2] is 0.01 µg/mL.
For the compound `COc1cc(O)c2c(c1Br)C(=O)OCCN(C(=O)C(C)(C)C)CC(=O)N[C@H](c1nc(C)no1)CSC2`, the MIC in the assay on Staphylococcus aureus [1] stood at 0.5 µg/mL (≈ 0.854 µM). This compound also returned an MNEC in the assay with Escherichia coli [2] of 0.05 µg/mL. Besides, the ED50 in the assay with Staphylococcus aureus [3] is over 12 mg/kg.
In turn, `COc1cc(O)c2c(c1Br)C(=O)O[C@H](c1ccccc1)C(=O)NCC(=S)N[C@H](c1nc(C)no1)CSC2` returned an MIC against Staphylococcus aureus [1] of 0.5 µg/mL (≈ 0.823 µM). The MNEC in the assay with Escherichia coli [2] is 1 µg/mL. Also, in the assay with Staphylococcus aureus [3], the ED50 is over 25 mg/kg.
In the assay with Staphylococcus aureus [1], `COc1cc(O)c2c(c1Br)C(=O)OCC(=O)NCC(=O)N[C@H](c1nc(CO)no1)CSC2` had an MIC of 32 µg/mL (≈ 60.2 µM). Besides, the MNEC in the assay on Escherichia coli [2] amounted to 0.02 µg/mL.
Taken in the same sequence, the figures for `COc1cc(O)c2c(c1Br)C(=O)OCCN(S(C)(=O)=O)CC(=O)N[C@H](c1nc(C)no1)CSC2` were 64 µg/mL (≈ 110 µM) and 0.1 µg/mL.
Taken in the same sequence, the figures for `COc1cc(O)c2c(c1Cl)C(=O)OCCCCC(=S)N[C@H](c1nc(C)no1)CSC2` were 0.25 µg/mL (≈ 0.53 µM) and 0.002 µg/mL.
`COc1cc(O)c2c(c1Cl)C(=O)OCCCCC(=O)N[C@H](c1nc(C)no1)CSC2` returned an MIC with Staphylococcus aureus [1] of 0.25 µg/mL (≈ 0.548 µM). In addition, in the assay with Escherichia coli [2], the MNEC is 0.005 µg/mL. In addition, the ED50 in the assay on Staphylococcus aureus [3] is over 25 mg/kg.
In the assay with Staphylococcus aureus [1], `COc1cc(O)c2c(c1C)C(=O)OC[C@@H](CO)CCC(=S)N[C@H](c1nc(C)no1)CSC2` had an MIC of 1 µg/mL (≈ 2.08 µM). The compound further came in with an MNEC with Escherichia coli [2] of 0.05 µg/mL. The ED50 with Staphylococcus aureus [3] was over 25 mg/kg.
As for `COc1cc(O)c2c(c1C)C(=O)OC[C@H](CO)CCC(=O)N[C@H](c1nc(C)no1)CSC2`, the MIC with Staphylococcus aureus [1] turned out to be 8 µg/mL (≈ 17.2 µM). Also, in the assay on Escherichia coli [2], the MNEC amounted to 0.005 µg/mL.
In the assay with Staphylococcus aureus [1], `COc1cc(O)c2c(c1Br)C(=O)OCC(=O)NCC(=O)N[C@H](c1nc(C3CC3)no1)CSC2` had an MIC of 2 µg/mL (≈ 3.69 µM). The MNEC in the assay with Escherichia coli [2] worked out at 0.02 µg/mL. In the assay with Staphylococcus aureus [3], this compound showed an ED50 of 6 mg/kg.
As to `COc1cc(O)c2c(c1Cl)C(=O)OCC(=O)NCC(=O)N[C@H](c1nc(C)no1)CSC2`, inhibition of growth in the assay with Staphylococcus aureus [1] (MIC) required 8 µg/mL (≈ 17 µM). In the assay with Escherichia coli [2], this compound yielded an MNEC of 0.02 µg/mL. Moreover, the ED50 with Staphylococcus aureus [3] stood at 25 mg/kg.
The compound `COc1cc(O)c2c(c1Br)C(=O)OCCN(C(=O)[C@H](C)N)CC(=O)N[C@H](c1nc(C)no1)CSC2.Cl` yielded an MIC against Staphylococcus aureus [1] of over 64 µg/mL. Also, the MNEC with Escherichia coli [2] was found to be 0.1 µg/mL.
The compound `COc1cc(O)c2c(c1Br)C(=O)OCCN(C)CC(=O)N[C@H](c1nc(C)no1)CSC2.Cl` came in with an MIC against Staphylococcus aureus [1] of 1 µg/mL. The MNEC with Escherichia coli [2] was determined as 0.05 µg/mL. Moreover, in the assay on Staphylococcus aureus [3], the ED50 is over 25 mg/kg.
The compound `COc1cc(O)c2c(c1Br)C(=O)O[C@H](C)C(=O)NCC(=O)N[C@H](c1nc(C)no1)CSC2` came in with an MIC in the assay with Staphylococcus aureus [1] of 2 µg/mL (≈ 3.78 µM). This compound also displayed an MNEC in the assay with Escherichia coli [2] of 0.05 µg/mL. Moreover, the ED50 in the assay on Staphylococcus aureus [3] is over 12.5 mg/kg.
`COc1cc(O)c2c(c1C)C(=O)OCC(=S)NCC(=O)N[C@H](c1nc(C)no1)CSC2` came in with an MIC in the assay with Staphylococcus aureus [1] of 2 µg/mL (≈ 4.29 µM). The MNEC in the assay with Escherichia coli [2] is 0.005 µg/mL. In the assay on Staphylococcus aureus [3], this compound yielded an ED50 of over 25 mg/kg.
For the compound `CO[C@@H]1[C@@H](OC(N)=O)[C@@H](O)[C@H](Oc2ccc3c(O)c(NC(=O)c4ccc(O)c(CC=C(C)C)c4)c(=O)oc3c2C)OC1(C)C` [NOVOBIOCIN], the MIC in the assay with Staphylococcus aureus [6] is 0.12 µg/mL (≈ 0.196 µM); in the assay on Escherichia coli [7], over 64 µg/mL; against Staphylococcus aureus [8], 0.25 µg/mL (≈ 0.408 µM); in assay [9] it was 0.25 µg/mL (≈ 0.408 µM); with Streptococcus pyogenes, 1 µg/mL (≈ 1.63 µM); in [10], over 64 µg/mL. For the same compound, in the assay with Enterococcus faecalis [11], the MIC stood at 4 µg/mL (≈ 6.53 µM). The ED50 with Staphylococcus aureus [3] came out at 3 mg/kg.
